# Source: PMC4899155 (Molecular pharmaceutics, 2016)
# Tests used:
# Jurkat cells [1] = test: IL-2 ELISA assay in PMA/PHA stimulated Jurkat cells; type: cell-based, human; conditions: for IL-2 secretion: PMA/PHA stimulated Jurkat cells
# Procedure, shortened: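 Jurkat cells were kept in RPMI 1640 with L-glutamine and 10% FBS at 37°C, 5% CO2, about 10^6 cells/ml. […] After 15 min, a PHA (25 μg/mL)/PMA (1.25 μg/ml) mixture in PBS:DMSO (80:1) was added and cells were incubated 24 h at 37°C. Supernatant IL-2 was measured by human IL-2 ELISA.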
# Jurkat cells [2] = test: Intracellular calcium assay; type: cell-based, human
# Ova S/C Balb/c mice [3] = test: Mucin volume density; type: in vivo, mouse
# Procedure, shortened: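 Ova-sensitized/challenged Balb/c mice were dosed as single 20 mg/kg i.p. 40 min before analysis, twice-daily 20 mg/kg i.p. for 5 days, osmotic pump 20 mg/kg/day for 7 days, or dexamethasone 4 mg/kg daily for 8 days. Formalin-perfused lungs were cut into 5 μm paraffin sections and stained with periodic acid fluorescent Schiff. Mucin area in axial-bronchus epithelium per basement-membrane length was normalized to control and Ova groups (5-7 mice/group).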
# Ova S/C Balb/c mice [4] = test: Airway eosinophilia; type: in vivo, mouse
# [5] = Metabolic stability in mouse S9 fraction; type: in vitro ADME; conditions: 1 hour incubation
# [6] = Blood concentration under repeated dosing / osmotic minipump in Ova S/C mice; type: in vivo, Balb/c mice
# Procedure, shortened: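 Ova-sensitized/challenged Balb/c mice received test compound by surgically implanted osmotic minipump at 20 mg/kg/day for 7 days, or by two i.p. injections daily over the 5-day challenge period. Blood concentration was taken on the day of airway hyper-responsiveness measurement (day 28).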
# α4β3γ2 GABAAR = α4β3γ2 GABAAR (Homo sapiens, UniProt P18507+P48169); conditions: α4β3γ2 ref 27; cited from earlier work
# [7] = Metabolic stability in human liver microsomes; type: in vitro ADME
# Jurkat cells [8] = test: Automated patch-clamp electrophysiology for Jurkat cells; type: cell-based, human; conditions: in the presence of an EC3 concentration of GABA (0.3 μM)
# Ova S/C Balb/c mice [9] = test: Airway hyper-responsiveness to methacholine; type: in vivo, mouse
# Procedure, shortened: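 Male Balb/c mice were sensitized i.p. with 2 mg/kg/d ovalbumin in 2 mg alum on days 0, 7 and 14, then challenged intranasally with 1 mg/kg/d ovalbumin on days 23–27. Dosing was by i.p. injection 40 min before testing, or twice daily during challenge. The dexamethasone control was 4 mg/kg i.p. daily for 8 days. sRaw was measured versus aerosolized methacholine (mg/ml) in conscious mice (4-7/group, mean ± SEM).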
# [10] = tested on: guinea pig tracheal rings; test: Guinea pig airway smooth muscle organ bath; type: cell-based; conditions: 100 μM, rings contracted with 1 μM substance P, compared to vehicle
# [11] = Metabolic stability in mouse liver microsomes; type: in vitro ADME
# [12] = Single dose pharmacokinetic study in mice; type: in vivo; conditions: 5 mg/kg i.p.
# Procedure, shortened: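 Mice received a single 5 mg/kg i.p. dose of test compound in 10% DMSO, 40% propylene glycol and 50% PBS. Compound levels were followed over time in brain, lung and blood, with N = 3.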
# α6β3γ2 GABAAR = conditions: at concentrations higher that 1 μM ref 27; cited from earlier work
# [13] = Metabolic stability in human S9 fraction; type: in vitro ADME; conditions: 1 hour incubation
# [14] = Stability in mouse plasma; type: in vitro ADME
# Balb/c mice = test: Rotarod assay; type: in vivo, mouse; conditions: 10 minutes after injection, 15 rpm
# Chain of α4β3γ2 GABAAR (P48169 36-554): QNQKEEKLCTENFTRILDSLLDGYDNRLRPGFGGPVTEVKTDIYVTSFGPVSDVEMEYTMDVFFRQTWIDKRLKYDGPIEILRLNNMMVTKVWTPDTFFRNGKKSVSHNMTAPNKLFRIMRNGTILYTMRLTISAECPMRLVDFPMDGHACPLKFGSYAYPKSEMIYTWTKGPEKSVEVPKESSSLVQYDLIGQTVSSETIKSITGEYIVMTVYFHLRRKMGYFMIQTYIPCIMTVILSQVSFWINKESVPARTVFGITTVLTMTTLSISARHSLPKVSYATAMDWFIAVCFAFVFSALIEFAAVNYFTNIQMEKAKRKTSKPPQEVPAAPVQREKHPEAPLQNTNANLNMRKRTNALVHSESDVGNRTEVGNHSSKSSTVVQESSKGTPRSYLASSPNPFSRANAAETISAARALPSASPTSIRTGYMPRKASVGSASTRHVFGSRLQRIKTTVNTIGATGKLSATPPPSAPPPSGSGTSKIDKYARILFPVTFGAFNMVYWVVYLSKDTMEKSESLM
# Chain of α4β3γ2 GABAAR (P28472 26-473 partner): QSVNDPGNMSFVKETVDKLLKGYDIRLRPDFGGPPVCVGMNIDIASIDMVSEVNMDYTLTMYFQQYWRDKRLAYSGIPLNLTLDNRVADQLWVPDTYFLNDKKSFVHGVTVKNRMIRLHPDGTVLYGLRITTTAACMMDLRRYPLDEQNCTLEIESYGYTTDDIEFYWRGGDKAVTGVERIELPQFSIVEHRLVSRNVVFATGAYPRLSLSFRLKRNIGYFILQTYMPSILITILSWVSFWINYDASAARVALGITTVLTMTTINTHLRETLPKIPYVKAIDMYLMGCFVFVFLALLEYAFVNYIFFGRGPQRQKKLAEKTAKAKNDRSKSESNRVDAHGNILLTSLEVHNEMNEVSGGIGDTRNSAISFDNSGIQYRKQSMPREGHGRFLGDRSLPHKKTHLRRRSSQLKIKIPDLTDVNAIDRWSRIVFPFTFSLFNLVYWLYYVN
# Chain of α4β3γ2 GABAAR (P18507 40-475): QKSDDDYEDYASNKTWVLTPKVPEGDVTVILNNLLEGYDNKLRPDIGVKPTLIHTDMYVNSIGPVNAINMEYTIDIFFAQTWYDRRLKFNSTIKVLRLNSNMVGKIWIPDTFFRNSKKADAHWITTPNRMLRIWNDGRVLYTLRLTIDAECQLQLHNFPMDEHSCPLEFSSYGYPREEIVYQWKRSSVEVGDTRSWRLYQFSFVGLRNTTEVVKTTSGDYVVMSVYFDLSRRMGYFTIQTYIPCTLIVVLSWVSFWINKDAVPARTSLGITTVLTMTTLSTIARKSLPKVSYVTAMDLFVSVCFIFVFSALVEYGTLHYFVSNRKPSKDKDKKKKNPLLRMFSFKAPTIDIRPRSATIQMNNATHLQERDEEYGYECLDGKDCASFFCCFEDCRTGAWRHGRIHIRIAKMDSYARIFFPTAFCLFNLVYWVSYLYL
smiles,measurement,setting,value
"NCCCC(=O)O [GABA, reference compound]",IL-2 secretion,Jurkat cells [1]; 1 nM,ineffective
same,IL-2 secretion,Jurkat cells [1]; 100 nM,significantly reduced secretion of IL-2
same,increase in [Ca2+]i,Jurkat cells [2]; 150 mM,fully suppressed
same,concentration able to reduce the [Ca2+]i levels,Jurkat cells [2]; Jurkat cells,≥ 30 mM
"C[C@@H]1C[C@H]2[C@@H]3CCC4=CC(=O)C=C[C@]4(C)[C@@]3(F)[C@@H](O)C[C@]2(C)[C@@]1(O)C(=O)CO [dexamethasone, reference compound]",airway mucous metaplasia / mucin volume density,"Ova S/C Balb/c mice [3]; single i.p. injection daily for 8 days, 4 mg/kg, p<0.01",significantly decreased mucous metaplasia
same,airway eosinophilia,Ova S/C Balb/c mice [4]; 4 mg/kg i.p. daily for 8 days,significantly decreased airway eosinophilia
CCOC(=O)c1ncn2c1[C@@H]1CCCN1C(=O)c1cc(OC)ccc1-2 [XHE-III-74EE],Mouse S9 fraction % remaining after 1 hour,[5],98.4 ± 0.4%
same,"blood concentration, continuous release by implanted minipumps",[6]; implanted minipumps (Discussion),27.2 ng/mL
same,constant blood concentration at the day of AHR measurement,"[6]; implanted minipumps, 20 mg/kg/day for 7 days",27.2 ± 2.7 ng/g
same,cmax,[6]; twice daily i.p. injection,216 ng/mL
same,reported GABAAR subtype selectivity,α4β3γ2 GABAAR,subtype-selective
same,human liver microsomes % remaining after 1 hour,[7]; 1 hour incubation,99.2 ± 0.15%
same,predicted half-life,[7]; human liver microsomes and S9 fraction,several hours
same,GABA-induced current potentiation,Jurkat cells [8],734%
same,airway mucous metaplasia / mucin volume density,Ova S/C Balb/c mice [3]; 20 mg/kg i.p. injections daily for 5 days,did not significantly change airway mucous metaplasia
same,airway mucous metaplasia / mucin volume density,Ova S/C Balb/c mice [3]; 20 mg/kg/day via osmotic pump,no change in airway mucous metaplasia
same,mucin production,"Ova S/C Balb/c mice [3]; acute, single i.p. injection for 40 minutes",did not change mucin production
same,"methacholine-induced AHR (sRaw), words",Ova S/C Balb/c mice [9]; 20 mg/kg i.p. twice daily for 5 days,reduced methacholine-induced AHR
same,"methacholine-induced AHR (sRaw), words","Ova S/C Balb/c mice [9]; osmotic pump, 20 mg/kg daily for 7 days",effective in reducing AHR at low concentrations of methacholine
same,"methacholine-induced AHR (sRaw), words","Ova S/C Balb/c mice [9]; single i.p. 10 mg/kg, 40 minutes prior to analysis",did not alter AHR
same,"methacholine-induced AHR (sRaw), words","Ova S/C Balb/c mice [9]; single i.p. 20 mg/kg, 40 minutes prior to analysis",did not alter AHR
same,relaxation of airway smooth muscle contractile force,[10],induced active relaxation
same,IL-2 production,"Jurkat cells [1]; under similar conditions, without supplemental GABA",did not reduce IL-2 production
same,extent of inhibition of PMA/PHA-induced increases in [Ca2+]i,"Jurkat cells [2]; Jurkat cells, Fluo-4",partial inhibition
same,IC50,"Jurkat cells [2]; read-out: IC50, PMA/PHA-induced increase in [Ca2+]i, Jurkat cells, Fluo-4",24.3 ± 9.8 nM
same,Mouse liver microsomes % remaining after 1 hour,[11]; 1 hour incubation,86.3 ± 0.3%
same,predicted half-life,[11]; mouse liver microsomes and S9 fraction,several hours
same,AUC in brain as % of the AUC in blood,[12],79%
same,AUC in lung as % of the blood AUC,[12],60%
same,Cmax in blood versus lung,[12],roughly two times higher in blood than in lung
same,Tmax in blood,[12],10 min
same,Tmax in lung,[12],3 min
same,half-life in brain,[12],36.7 min
same,half-life in lung,[12],17.6 min
same,airway eosinophilia,Ova S/C Balb/c mice [4]; 20 mg/kg twice i.p. injection daily for 5 days,not effective in reducing airway eosinophilia
same,airway eosinophilia,Ova S/C Balb/c mice [4]; 20 mg/kg via osmotic pump,no change in airway eosinophilia
same,airway eosinophilia,"Ova S/C Balb/c mice [4]; acute, single i.p. injection 20 mg/kg for 40 minutes",not effective in reducing airway eosinophilia
same,reported activity at α6β3γ2 GABAAR,α6β3γ2 GABAAR,some activity
same,human S9 fraction % remaining after 1 hour,[13],95.6 ± 0.3%
same,Mouse plasma (stability; row prints no unit or time),[14]; Table 1 of in vitro metabolic stability,92.6 ± 0.2
same,stability in blood plasma,[14]; at least one hour,stable in blood plasma
same,motor impairment on rotarod,Balb/c mice; 5 mg/kg i.p.,did not impair motorsensory coordination
same,motor impairment on rotarod,Balb/c mice; 40 mg/kg i.p.,did cause motor-impairing effects
"CN1C(=O)CN=C(c2ccccc2)c2cc(Cl)ccc21 [diazepam, reference compound]",motor impairment on rotarod,Balb/c mice; 5 mg/kg i.p.,induced significant motor impairment
